Hits are enriched below; roughly 3.7% of the tested compounds scored in any of these assays.
GRIN3A LBD mod: binders of NR3A ligand-binding domain, primary screen, biophysical, differential scanning fluorimetry, uHTS; 340,000 compounds, 2.5% hits; Glutamate receptor ionotropic, NMDA 3A (GRIN3A) ligand-binding domain; Tm shift relative to glycine control, % at 25 µM; NR3A LBD differential scanning fluorimetry, Tm shift; 0% = protein alone, 100% = glycine-bound protein;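 active = melting temperature shift of at least 10% of the positive control shift, at one fixed dose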
procasp7 counter: procaspase-7 activators, primary screen, counter-screen for procaspase-3 activator project, biochemical, absorbance, HTS, human; Caspase-7 (Homo sapiens), P55210; recombinant procaspase-7, Ac-DEVD-pNA absorbance 405 nm; D23A/D198A/D206A triple mutant, cannot self-cleave; scale: DMSO 0, 5 µM enzyme 100; activation, % at 8.5 µM; 330,000 compounds, 0.093% hits;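 active = percent activation above the screen-wide mean plus 3 SD, cut at about 25% in these data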
Target sequence (P55210 whole entry D23A/D198A/D206A): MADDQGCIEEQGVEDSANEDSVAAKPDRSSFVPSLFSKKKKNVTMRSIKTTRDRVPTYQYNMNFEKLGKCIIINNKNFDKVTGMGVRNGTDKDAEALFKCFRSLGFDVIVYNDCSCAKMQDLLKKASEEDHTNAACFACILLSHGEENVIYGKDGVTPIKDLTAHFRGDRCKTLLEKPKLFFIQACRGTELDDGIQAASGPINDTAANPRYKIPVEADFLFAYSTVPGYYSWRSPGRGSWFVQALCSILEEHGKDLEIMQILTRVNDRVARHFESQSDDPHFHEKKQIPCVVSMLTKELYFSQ
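signal = Epi-absorbance of released pNA at 405 nm, two timepoints | assay system = Uncleavable procaspase-7 mutant enzyme | reagent = Ac-DEVD-pNA substrate, 400 µM as added | times = 1 h enzyme–compound preincubation and 2 h substrate reaction, both 25 °C | benchmarks = low DMSO alone, high DMSO plus 5 µM PC-7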
procasp3 activ: activators of human procaspase-3 D3A mutant, primary screen, biochemical, absorbance, PC-3 D3A mutant, single concentration; activation, % at 8.5 µM; recombinant procaspase-3 D3A, Ac-DEVD-pNA absorbance 405 nm; AID 463141, 2010; 330,000 compounds, 0.11% hits;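 active = activation above the mean of all tested compounds plus 3 SD, cut at about 21% in these data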
Target sequence (P42574 whole entry D9A/D28A/D175A): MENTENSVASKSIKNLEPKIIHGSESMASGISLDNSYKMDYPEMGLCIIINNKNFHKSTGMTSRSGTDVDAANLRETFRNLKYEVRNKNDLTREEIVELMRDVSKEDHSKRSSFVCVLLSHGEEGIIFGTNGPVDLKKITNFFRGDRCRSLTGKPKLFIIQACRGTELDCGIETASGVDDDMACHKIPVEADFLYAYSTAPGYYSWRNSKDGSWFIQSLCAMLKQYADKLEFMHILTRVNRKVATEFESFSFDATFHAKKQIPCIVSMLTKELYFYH
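Evaluation: percent activation relative to control range; Material: Procaspase-3 D3A mutant, all three cleavage aspartates alanine; Compound: single dose, 8.5 µM nominal compound, 0.8% DMSO; Replication: one well per compound; Signal: absorbance at 405 nm, 0 and 120 min; Schedule: 1 h preincubation plus 2 h reaction at 25 °C.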
MPTP block: mitochondrial permeability transition pore inhibitors, primary screen, biochemical, isolated mouse mitochondria, absorbance | inhibition, % at 10 µM | Ca2+ swelling absorbance, 30 min | 360,000 compounds, 1.4% hits;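 active = inhibition of 50% or more, scaled per plate between neutral and stimulator controls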
aDG glyco up: activators of alpha-DG glycosylation, primary screen, uHTS, Pro5-aDG cells, AlphaScreen; alpha-DG glycosylation AlphaScreen (IIH6); 0% Pro5, 100% B10-LARGE cell signal; activation, % at 10 µM; 360,000 compounds, 0.22% hits; AID 624168, 2012;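 active = activation of at least 8% versus controls, or a plate z-score of at least 8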;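 note: Pro5 are CHO cells carrying HIG-tagged alpha-DG that lacks glycosylation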
A number is an active result.

Results for COc1ccc(S(=O)(=O)Nc2cc(C)ccc2OC)cc1C ?
GRIN3A LBD mod: 12.3; procasp7 counter: inactive; procasp3 activ: inactive; MPTP block: inactive; aDG glyco up: inactive

How did COc1ccc(NC(=S)NCc2ccco2)cc1 do in these assays?
GRIN3A LBD mod: inactive; procasp7 counter: inactive; procasp3 activ: inactive; MPTP block: inactive; aDG glyco up: inactive

What do the screens show for `Clc1nc(NC2CCCCC2)c2cn[nH]c2n1`?
GRIN3A LBD mod: inactive; MPTP block: inactive; aDG glyco up: inactive

Results for Cc1cccc(NC(=S)N/N=C/c2cccc([N+](=O)[O-])c2)c1 ?
GRIN3A LBD mod: 150; procasp7 counter: inactive; procasp3 activ: inactive; MPTP block: inactive; aDG glyco up: inactive

Results for CCOC(=O)c1sc(Nc2nc3ccc(OC)cc3s2)cc1C ?
GRIN3A LBD mod: 16; procasp7 counter: inactive; procasp3 activ: inactive; MPTP block: inactive; aDG glyco up: inactive

How did COc1cccc(C(=O)Nc2ccc3c(C)cc(=O)oc3c2)c1 do in these assays?
GRIN3A LBD mod: inactive; MPTP block: inactive; aDG glyco up: inactive

Results for Cc1nnn(-c2nonc2N)c1C(=O)N/N=C/c1cccc2ccccc12 ?
GRIN3A LBD mod: 33.1; procasp7 counter: inactive; procasp3 activ: inactive; MPTP block: inactive; aDG glyco up: inactive

What do the screens show for `CCn1c(=O)c(=O)n(CC)c2cc(S(=O)(=O)Nc3ccc(C)cc3)ccc21`?
GRIN3A LBD mod: inactive; procasp7 counter: inactive; procasp3 activ: inactive; MPTP block: inactive; aDG glyco up: inactive

What do the screens show for `O=C(Nc1cccc(F)c1)Nc1cnccn1`?
GRIN3A LBD mod: 21; procasp7 counter: inactive; procasp3 activ: inactive; MPTP block: inactive; aDG glyco up: inactive

Results for Nc1nonc1-n1nnc(C(=O)N/N=C/c2ccccc2)c1CSc1ccccc1 ?
GRIN3A LBD mod: 35.5; procasp7 counter: inactive; procasp3 activ: inactive; MPTP block: inactive; aDG glyco up: inactive

How did CCN1C(=O)[C@H]2[C@H]3CN=C(SCc4ccc(C)cc4)N3[C@@](CC)(C(=O)OC)[C@H]2C1=O do in these assays?
GRIN3A LBD mod: inactive; procasp7 counter: inactive; procasp3 activ: inactive; MPTP block: inactive; aDG glyco up: inactive

Results for Cc1cc(C)n(-c2ccc(Cl)c(Cl)c2)n1 ?
GRIN3A LBD mod: inactive; procasp7 counter: inactive; procasp3 activ: inactive; MPTP block: inactive; aDG glyco up: inactive

What do the screens show for `NC(=O)c1sc2cc(C(F)(F)F)cnc2c1-c1cccs1`?
GRIN3A LBD mod: 21; procasp7 counter: inactive; procasp3 activ: inactive; MPTP block: inactive; aDG glyco up: inactive

How did O=C(c1ccccc1)N1N=C(c2ccc(F)cc2)CC1c1ccc(F)cc1 (stereo unspecified) do in these assays?
GRIN3A LBD mod: inactive; MPTP block: inactive; aDG glyco up: inactive

Results for S=C1SCCCN1Cc1ccc(Cl)cc1 ?
MPTP block: inactive; aDG glyco up: inactive

Results for CCCCN1CCC(=O)C(C(=O)OCC)=C1C(=O)OCC ?
GRIN3A LBD mod: inactive; MPTP block: inactive; aDG glyco up: inactive

Results for CSC12CCCN(CCC(C(C)(C)C)C1)C2=O (stereo unspecified) ?
MPTP block: inactive; aDG glyco up: inactive

How did CCOc1ccc(NS(=O)(=O)c2ccc(NS(=O)(=O)c3ccc(SC)cc3)cc2)cc1 do in these assays?
GRIN3A LBD mod: 28; procasp7 counter: inactive; procasp3 activ: inactive; MPTP block: inactive; aDG glyco up: inactive

Results for O=C(CCCCCN1C(=O)CCC1=O)Nc1ccc(Br)cc1F ?
GRIN3A LBD mod: 11; procasp7 counter: inactive; procasp3 activ: inactive; MPTP block: inactive; aDG glyco up: inactive

How did Nc1cc2c(cc1Cl)-c1ccc([N+](=O)[O-])cc1C2=NO do in these assays?
GRIN3A LBD mod: 477; MPTP block: inactive; aDG glyco up: inactive

Results for O=C(Nc1cccc(F)c1)Nc1ccc2c(c1)C(=O)OC2 ?
GRIN3A LBD mod: 14; procasp7 counter: inactive; procasp3 activ: inactive; MPTP block: inactive; aDG glyco up: inactive

How did COc1ccc(-c2nc(-c3ccc(O)cc3O)cs2)cc1OC do in these assays?
GRIN3A LBD mod: 26.2; MPTP block: inactive; aDG glyco up: inactive

Results for O=c1c([N+](=O)[O-])c(O)c2ccccc2n1Cc1ccccc1 ?
GRIN3A LBD mod: 10; procasp7 counter: inactive; procasp3 activ: inactive; MPTP block: inactive; aDG glyco up: inactive

Results for O=C(N/N=C/c1c[nH]c2ccccc12)c1[nH]c2ccc(Br)cc2c1-c1ccccc1 ?
GRIN3A LBD mod: 27; MPTP block: inactive; aDG glyco up: inactive

Results for COc1ccc(OC)c(NC(=O)COC(=O)CCC2CCCC2)c1 ?
GRIN3A LBD mod: inactive; procasp7 counter: inactive; procasp3 activ: inactive; MPTP block: inactive; aDG glyco up: inactive

Results for O=c1oc2ccccc2c(Nc2ccc(F)cc2)c1[N+](=O)[O-] ?
GRIN3A LBD mod: inactive; procasp7 counter: inactive; procasp3 activ: inactive; MPTP block: inactive; aDG glyco up: inactive

Results for COc1cccc(NC(=O)Nc2ccccc2SC)c1 ?
GRIN3A LBD mod: inactive; procasp7 counter: inactive; procasp3 activ: inactive; MPTP block: inactive; aDG glyco up: inactive

Results for COC(=O)c1ccc2nc(-c3ccc(F)cc3)c(Cc3ccccc3C(F)(F)F)n2c1 ?
MPTP block: inactive; aDG glyco up: inactive

How did CC(C)NC(=O)N(C)C[C@@H]1OCc2cnnn2CCCC(=O)N([C@@H](C)CO)C[C@H]1C do in these assays?
MPTP block: inactive; aDG glyco up: inactive

What do the screens show for `O=C1NC(C2CC3C=CC2C3)Nc2ccccc21` (stereo unspecified)?
MPTP block: inactive; aDG glyco up: inactive

What do the screens show for `CN(/N=C\c1ccc(O)c(O)c1)c1nc(-c2ccccc2)cc(-c2ccccc2)n1`?
GRIN3A LBD mod: 21.4; procasp7 counter: inactive; procasp3 activ: inactive; MPTP block: inactive; aDG glyco up: inactive

Results for O=C(Nc1ccccc1)Nc1ccccc1Br ?
GRIN3A LBD mod: inactive; procasp7 counter: inactive; procasp3 activ: inactive; MPTP block: inactive; aDG glyco up: inactive

What do the screens show for `COc1cccc(S(=O)(=O)N(C)C[C@H]2OCc3cnnn3CCCC(=O)N([C@@H](C)CO)C[C@@H]2C)c1`?
MPTP block: inactive; aDG glyco up: inactive

Assay outcomes deposited in PubChem BioAssay by several laboratories.
